This series is described as follows: Toxicity liver stage against HepG2, at 10uM. Type of series: cell-based. Further details: test concentration 10 uM, cell line HepG2-A16-CD81EGFP. The conditions noted are these: human, HepG2-A16-CD81EGFP cells; read-out: INHIBITION
The method in brief:
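Uninfected HepG2-A16-CD81EGFP cells, 3 × 10^3 per well, 1536-well, plated on prespotted compound at 10 μM final, parasite-free screening media added to match infected plates; puromycin 10 μM positive, DMSO 0.5% negative; run in parallel with 48 h PbLuc assay at 37 °C, 5% CO2; viability by CellTiter-Glo luminescence, normalized to controls.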
`CSc1cccc(CN2CCC(CCC(=O)NC3CC3)CC2)c1`: the cytotoxicity at 10 µM stood at 1.28%.
To `O=C(NCc1nnc2n1CCC2)c1cn(-c2cccc(Br)c2)nn1` belongs -4.3%; to `O=C(CC1NC(N2CCc3ccccc32)=NC1=O)Nc1ccc(Cl)cc1` (configuration not stated), 1.54%; to `COc1ccc2c(ccn2CC(=O)Nc2n[nH]c(C(C)C)n2)c1`, -6.72%.
The result for `Cc1c(Cl)c(C(F)(F)F)nn1C(C)C(=O)NN1CCN(C)CC1` (configuration not stated) reads -7.85%.
Take `COc1ccc(NC(C)=O)cc1S(=O)(=O)Nc1ccon1`: the cytotoxicity at 10 µM turned out to be 1.08%.
The result for `CCOc1ccc(C(=O)n2cccn2)cc1` reads 0.45%.
Consider `c1cc(CN2CCC(c3ccnc4nccn34)C2)ccn1` (configuration not stated), for which the cytotoxicity at 10 µM was 1.58%.
To `CNC(=O)C1(c2cnccn2)CCCN1C(=O)Cc1ccsc1` (configuration not stated) belongs 4.12%; to `Cc1nnc2n1CCN(C(=O)C1CCN(Cc3ccccc3)CC1)C2`, 1.28%.
To `O=C1NCCCCC1SCc1coc(-c2ccccc2)n1` (configuration not stated) belongs 11.6%; to `CCc1oc(C(=O)N2CCCC(c3nnn[nH]3)C2)cc1C` (configuration not stated), 9.09%; to `Cc1cc(C)c(NC(=O)Nc2cnn(CC(O)CN(C)C)c2)c(C)c1` (configuration not stated), 12.5%.
Take `Cc1ccc(CNC(=O)Nc2nnc(C3CC3)s2)n1C`: the cytotoxicity at 10 µM was -1.61%.
To `CS(=O)(=O)CCNC(=O)Nc1ccc(Cl)cc1-n1cccc1` belongs 48.2%.
To `Cc1cc(OCCC(=O)NCc2ccc(F)cc2)nnc1C` belongs 4.4%; to `Cn1ncc2c(=O)[nH]c(N3CCCC3c3cccs3)nc21` (configuration not stated), -0.53%; to `Cc1cc(NC(=O)N(C)CCN2CCN(c3ccccc3)CC2)on1`, 4.79%.
In the case of `CC(Nc1ccc2c(c1)CCC2)c1nc(C2CC2)no1` (configuration not stated), the cytotoxicity at 10 µM was determined as 7.92%.
The result for `CC(C)(C)OC(=O)N1CCC(C(=O)NC2CCS(=O)(=O)C2)CC1` (configuration not stated) reads -6.81%.
The result for `CN(C)c1ccc(C(=O)N(Cc2ccncc2)CC2CCCO2)nn1` (configuration not stated) reads 14.2%; that for `Cc1nc(CNCC2CCCN(C(=O)OC(C)(C)C)C2)cs1` (configuration not stated), -18.2%.
Turning to `NC(=O)NC(=O)CN1CCN(CC2CC2)c2ccccc21`, the cytotoxicity at 10 µM was 11.7%.
Regarding `O=S(=O)(CCCc1ccccc1)Cc1nnnn1C1CC1`, the cytotoxicity at 10 µM is -1.01%.
The result for `CCCC(NC(=O)c1cscc1C)c1nnn[nH]1` (configuration not stated) reads 19.5%; that for `CSc1ccc(CNCCS(=O)(=O)N2CCOCC2)cc1`, 4.83%.
To `Cn1cc(CC(=O)N2CCOC(c3nc(C(C)(C)C)n[nH]3)C2)cn1` (configuration not stated) belongs 2.4%; to `Cc1ccc(OC2CCN(S(=O)(=O)N(C)C)CC2)nc1`, 7.68%; to `CN1CC(C(=O)N2CCC(Oc3ccccc3Cl)CC2)CC1=O` (configuration not stated), 9.99%.
For the compound `CCn1ncc2c1CCCC2NCc1cscn1` (configuration not stated), the cytotoxicity at 10 µM was -2.42%.
To `Cc1nc(CN2CCN(C(C)C(=O)NC3CCCC3)CC2)cs1` (configuration not stated) belongs -3.9%.
To `CCOCc1ccc(CNc2nc(OC)ncc2Cl)cc1` belongs 13.2%.
To `c1cnn(C2CN(CCCOc3ccc4c(c3)OCO4)C2)c1` belongs -4.73%.
In the case of `COc1ccc(-c2ccc(C(=O)NCCCC(N)=O)c(F)c2)c(F)c1`, the cytotoxicity at 10 µM was 0.393%.
On to `CSCc1cc(F)ccc1CNCc1cccnc1`, for which the cytotoxicity at 10 µM was -9.84%.
To `Cc1occc1C(=O)N1CCCS1(=O)=O` belongs -11%.
To `Cc1noc(C)c1CN(C)c1ncnc2ccccc12` belongs -6.4%; to `CCN(CC)S(=O)(=O)CCNC(=O)N(C)C(C)c1ccccn1` (configuration not stated), 10.6%.
Regarding `N#CCSCCCN1CCCC(C(=O)N2CCCCCC2)C1` (configuration not stated), the cytotoxicity at 10 µM turned out to be 4.01%.
In the case of `CCOC[C@@H]1CCC[C@]12CN(S(=O)(=O)c1cn(C)cn1)CCO2`, the cytotoxicity at 10 µM was found to be 5.7%.
As for `O=C(NCC1CC1)[C@H]1C[C@H]2OCC[C@H]2N(Cc2ccoc2)C1`, the cytotoxicity at 10 µM was -3.01%.
The result for `COCC1CN(C(=O)c2ccoc2C)Cc2nccn2C1` (configuration not stated) reads 6.1%; that for `C[C@@H]1CN(C(=O)c2ccsc2)C[C@]12CCN(c1ccsc1)C2=O`, 1.88%.
To `COc1ccc2c(c1)OCC(Cc1cc(C(=O)N3CCCC3)ccn1)C2` (configuration not stated) belongs -0.675%; to `Cc1[nH]c2c(C)ccc(C)c2c1CC(=O)NC1CCCNC1=O` (configuration not stated), -0.274%.
Take `Cc1ccc(C(C(=O)NC(C)(C)CN2CCCC2)N(C)C)cc1` (configuration not stated): the cytotoxicity at 10 µM was -6.93%.
To `CCNC(=O)[C@@H]1C[C@H](N)CN1Cc1ccc2cccc(Cl)c2n1` belongs 5.91%; to `O=C(c1cn(Cc2ccc(Cl)cc2)nn1)N1CCCO1`, -6.01%.
To `O=S(=O)(NCCn1cc(C2CCCNC2)nn1)c1ccc(Cl)cc1` (configuration not stated) belongs -17.1%; to `CCc1cc(N2CCC(N[C@@H]3CS(=O)(=O)C[C@H]3O)CC2)nc(N(C)C)n1`, -0.157%; to `CC(C)C1CN(Cc2nccn2C(C)C)CCC(=O)N1CC1CC1` (configuration not stated), -11%.
To `O=C(NCc1nncn1C1CCCCC1)C1COc2ccccc2O1` (configuration not stated) belongs 2.83%; to `CC(CO)(CO)NC(=O)C1CCC(=O)N(Cc2ccc(Cl)cc2)C1` (configuration not stated), -4.71%; to `Cc1cc(NCCNc2cccnc2)nc(-c2ccccc2O)n1`, 47.9%.
Regarding `COCCc1noc(CN2CCC(c3ccccc3C(=O)O)C2)n1` (configuration not stated), the cytotoxicity at 10 µM is -3.03%.
The result for `O=C1NCC2(CCCN(C(=O)CCn3cnc4ccccc43)CC2)O1` (configuration not stated) reads -4.8%; that for `Cc1cnn(CCC(=O)N2CCN(C(=O)C(C)C)[C@@H]3CS(=O)(=O)C[C@@H]32)c1`, 2.47%.
`CCn1c(C)cc(C(=O)N2C[C@@H](C(=O)O)[C@H](c3ccccc3)C2)c1C`: the cytotoxicity at 10 µM is -0.173%.
The result for `O=C(c1ccc2cccc(F)c2n1)N1CCN(CCn2cncn2)CC1` reads 7.02%; that for `COCCCC1CCCN(C(=O)CCc2csc(N)n2)C1` (configuration not stated), -2.66%; that for `O=C(O)[C@@H]1CN(C(=O)CCc2ccccn2)C[C@H]1c1ccccc1`, 7.96%.
To `CCCOCC1CCN(C(=O)c2cnc(C)nc2O)C1` (configuration not stated) belongs -3.15%; to `CC(C1CCN(C(=O)c2coc(CN3CCOCC3)c2)CC1)N(C)C` (configuration not stated), -4.07%; to `O=C(NCCN1CCCC(CO)C1)c1ccc2scnc2c1` (configuration not stated), 8.61%.
For `Cc1ccc(C)c(OCc2cc(C(=O)N(C)Cc3nonc3C)no2)c1`, the cytotoxicity at 10 µM was -5.83%.
To `CCc1nnc(CN(CC)C(=O)C2CC(=O)N(C(C)(C)C)C2)o1` (configuration not stated) belongs 1.56%.
To `Cc1nc(CNCc2ccc(OC34CCCN(CC3)C4)cc2)n[nH]1` (configuration not stated) belongs 1.01%; to `Cc1nccn1CCC1CCN(c2ccncn2)CC1`, -9.14%; to `O=C(c1cccc2ccnn12)N1CCCC1Cn1cccn1` (configuration not stated), -126%.
The result for `CC(C)(C)C(=O)NCCC1CN(Cc2ccccc2F)CCO1` (configuration not stated) reads -2.05%; that for `Cc1ccsc1-c1nccn1C1CC(=O)N(C(C)C)C1` (configuration not stated), -9.73%.
For `CNc1ncc(CN(C)Cc2cc(O)c3cc(C)cc(C)c3n2)cn1`, the cytotoxicity at 10 µM is -13.9%.
The result for `Fc1ccc(CCN2CCC(c3nnc(-c4cccnc4)o3)CC2)cc1` reads 6.59%.
The result for `OC1CCCN(Cc2c(-c3ccco3)[nH]c3ncccc23)C1` (configuration not stated) reads -5.87%; that for `Cc1ncsc1-c1nnc(C2CCN(Cc3ccc(F)cc3)CC2)o1`, 3.52%.
The result for `COc1cccc(N2CCN(C(=O)CN(C)c3cnccn3)CC2)c1` reads -15.2%; that for `CC(C)=CCN1CCN(Cc2nccn2C)C(C)C1` (configuration not stated), -14.4%.
Consider `CC(=O)NC1CCCN(Cc2csc(-c3ncccn3)n2)C1` (configuration not stated), for which the cytotoxicity at 10 µM was -13.1%.
The result for `CN1CCN(c2cc(CNC(=O)c3cnccn3)ccn2)CC1` reads -8.92%; that for `Cc1cc(CN2CCCC(Cn3cncn3)C2)on1` (configuration not stated), -25.2%; that for `Cc1n[nH]c(C2CN(CCc3cccs3)CCO2)n1` (configuration not stated), -15.8%.
The result for `CCCc1n[nH]c(C2CN(C(=O)c3ccnc(C4CC4)n3)CCO2)n1` (configuration not stated) reads -7.49%; that for `c1ccc(-c2nc(CNC3CCc4ncnn4C3)co2)cc1` (configuration not stated), -8.6%; that for `CC(C)c1nn(C)c(N(C)C)c1CNCCC(=O)NC1CCCC1`, -6.63%.
`CC(C)COCC(NC(=O)c1cccnc1)c1ccco1` (configuration not stated): the cytotoxicity at 10 µM was -12.1%.
The result for `Cc1[nH]ncc1C(=O)N1CCN(CC(O)C(C)(C)C)CC1` (configuration not stated) reads -0.00964%; that for `CNC(=O)[C@@H](c1ccccc1OC)N1CCC[C@H]1C(=O)NC1CC1`, -4.39%; that for `Cc1csc(CN2CCC[C@]3(C[C@@H](OCC4CC4)CO3)C2)n1`, -134%.
Regarding `CN(Cc1ccco1)[C@@H]1CN(Cc2nccn2C)[C@@H]2CCCO[C@H]12`, the cytotoxicity at 10 µM is -67.9%.
The result for `Cc1cccc(CN2CCO[C@@H]3CC(COc4ccccn4)C[C@H]32)n1` (some centres not stated) reads -3.31%.
With `Cc1ccc(N2C[C@@H]3OCCN(CC4CC4)[C@@H]3C2)nn1`, the cytotoxicity at 10 µM was found to be 3.59%.
To `Cn1ncc2c1CCCC2NCc1ccc(Br)s1` (configuration not stated) belongs -4.41%.
The result for `Cc1ccc(C(=O)N2CC[C@]3(C[C@@H](OCc4ccccn4)CO3)C2)nc1` reads -74.6%; that for `c1cc(CN2CCCn3cnc(COCC4CC4)c3C2)co1`, -74.2%.
To `Cc1ccc(C(=O)N2C[C@@H](OCc3cccnc3)[C@H]3OCCC[C@@H]32)o1` belongs -2.52%; to `Cc1oncc1C(=O)NCc1cc(=O)n2c(n1)CN(C(C)C)CCC2`, 2.45%; to `O=C(NC1CCC(O)CC1)c1ccc2nc(-c3ccc(F)cc3)cn2c1` (configuration not stated), 1.31%.

Source of the values: ChEMBL document CHEMBL4513216, “Probing the Open Global Health Chemical Diversity Library for Multistage-Active Starting Points for Next-Generation Antimalarials” (ACS Infect Dis, 2020).
